Experimental data taken from article PMC3337761 (Drug Development and Industrial Pharmacy, 2010).
≈ marks a conversion by molar mass, not a printed value.

How the values were obtained:
Solubility in solvents = assay type: physicochemical
[1] = Pharmacokinetics in rhesus macaques; assay type: in vivo, Rhesus Macaques (Macaca mulatta)
Procedure, shortened: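 Two rhesus macaques, fasted overnight with water allowed. Oral powder was mixed into a chocolate treat, with dose set by the amount eaten. After a 2-week washout, i.v. dosing used 5 mg/mL in 25% Cremophor EL/75% PBS. Ketamine 10 mg/kg i.m. for sampling. EDTA plasma taken pre-dose to 24 h, C18 SPE, then LC-ESI-MS (m/z 277; analogue internal standard; calibration 25 nM–2.5 µM). F = dose-normalised AUC po/iv.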

[2] = male, rhesus monkey, plasma, iv, 5 mg/kg
[3] = male, rhesus monkey, plasma, po, 50 mg/kg

Clc1ccccc1C(c1ccccc1)(c1ccccc1)n1cccn1 [TRAM-34, 1-[(2-chlorophenyl)-diphenylmethyl]-1H-pyrazole]
solubility (Solubility in solvents; ethanol, organic solvent or mixture): 4000 µg/mL (≈ 11.6 mM) | solubility in water (Solubility in solvents; water): practically insoluble in water | AUC(0-t) [1, 2]: 3.64 µM·h | Vd [1, 2]: 11.1 L/kg | clearance [1, 2]: 53.3 mL/min/kg | bioavailability ([1]; male, rhesus monkey, plasma, oral, 50 mg/kg): 0.3% | AUC(0-t) [1, 3]: 0.103 µM·h | Cmax [1, 3]: 22.5 nM | Tmax [1, 3]: 2 h | Vd ([1]; oral powder without enteric coating, 50 mg/kg, Rhesus Macaques): 6.5 L/kg
